From ChEMBL document CHEMBL1135922, “A common mechanism underlying promiscuous inhibitors from virtual and high-throughput screening” (J Med Chem, 2002)

Assay: Aggregates forming ability by dynamic light scattering(DLS).
Procedure, shortened: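 Compound from 10 mM DMSO stock diluted into filtered KPi (5, 50 or 500 mM); dynamic light scattering at 90° detector angle, 25 °C, argon-ion laser at 514.4 nm (helium-neon 632.8 nm for dyes absorbing at 514.4 nm). Mean particle diameter by cumulant analysis; scattering intensity recorded. Each value from four or more independent measurements.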

| DLS Concentration | SMILES |
| --- | --- |
| 50 µM | CCCCc1ccc(-c2cc(C(=O)O)cc(-c3ccc(Cl)cc3)n2)cc1 |
| 50 µM | O=C(O)c1cc(-c2ccc(Cl)cc2)nc(-c2ccc(Sc3ccc(Cl)cc3)cc2)c1 |
| 80 µM | O=C(O)c1cc(-c2ccc(Cl)cc2)nc(-c2ccc(-c3ccccc3)cc2)c1 |
| 15 µM | O=C(Nc1nnc(Sc2nc3cc(Cl)ccc3s2)s1)c1cccs1 |
| 10 µM | O=C(N/N=C/c1ccccc1O)C(=O)N/N=C/c1ccccc1O |
| 500 µM | Cc1ccc(-c2cc(C(=O)O)cc(-c3ccc4ccccc4c3)n2)cc1 |
| 10 µM | Oc1ccc(/N=N/c2ccc(Br)cc2)cc1 |
| 20 µM | O=C1Nc2ccccc2/C1=C/c1ccc(-c2cccs2)s1 |
| 500 µM | O=C1OC2(c3cc(I)c(O)c(I)c3Oc3c2cc(I)c(O)c3I)c2c(Cl)c(Cl)c(Cl)c(Cl)c21 |
| 100 µM | Oc1oc(/C=N/c2ccc(Oc3ccccc3)cc2)c2ccccc12 |
| 300 µM | Oc1ccc(-c2csc(Nc3ccc(F)cc3F)n2)cc1O |
| 50 µM | CC(C)(C)c1ccc(-c2cc(C(=O)O)cc(-c3ccc(Cl)c(Cl)c3)n2)cc1 |
| 1000 µM | O=S(=O)(O)c1cccc2cccc(Nc3ccccc3)c12 |
| 100 µM | OB(O)c1cc2ccccc2s1 |
| 40 µM | O=C1Nc2ccccc2/C1=C\c1ccc2c(c1O)CCCC2 |
| 30 µM | CN(C)c1ccc(/C=C2/C(=O)Nc3ccccc32)cc1 |
| 20 µM | Cc1cc(Cl)cc2c1C(=O)/C(=C1/Sc3cc(Cl)cc(C)c3C1=O)S2 |
| 500 µM | CCCCCCC(Oc1ccc(S(=O)(=O)c2ccc(OCc3ccccc3)cc2)cc1)C(=O)O (stereo not given) |
| 10 µM | CC(C)(C)c1cc(/C=C2/C(=O)Nc3ncccc32)cc(C(C)(C)C)c1O |
| 100 µM | C(=C1c2ccccc2-c2ccccc21)C1CCCNC1 (stereo not given) |
| 20 µM | O=C(O)COc1ccc(/N=N/c2ccc3cc(Br)ccc3c2O)cc1 |
| 500 µM | Oc1ccc(/N=N/c2cccc(Br)c2)cc1 |
| 750 µM | Nc1c(/N=N/c2ccc(-c3ccc(/N=N/c4cc(S(=O)(=O)O)c5ccccc5c4N)cc3)cc2)cc(S(=O)(=O)O)c2ccccc12 |
| 50 µM | CC(C)CC(Oc1ccc(OC(=O)c2cc(-c3ccc(Cl)cc3)nc(-c3ccc(Cl)cc3)c2)cc1)C(=O)O (stereo not given) |
| 10 µM | CC(C)c1ccc(/C=C2/C(=O)Nc3ccccc32)cc1 |

| SMILES | DLS Concentration |
| --- | --- |
| COc1ccc2c(c1)CC[C@@H]1[C@@H]2CC[C@]2(C)[C@@H](NCCCc3ccccc3)CC[C@@H]12 | 100 µM |
| COC1CC[C@@]2(C)[C@@H](CC[C@@H]3[C@@H]2[C@@H](O)C[C@]2(C)[C@@H](NCCN)CC[C@@H]32)C1 (stereo not given in full) | 100 µM |
| COc1ccc2c(c1)CC[C@@H]1[C@@H]2CC[C@]2(C)[C@@H](NCCNc3ccc([N+](=O)[O-])cn3)CC[C@@H]12 | 40 µM |
| O=C1C(I)=CC(=C(c2cc(I)c(O)c(I)c2)c2ccccc2C(=O)O)C=C1I | 10 µM |
| O=C1C2C(C(=O)N1Nc1ccc([N+](=O)[O-])cc1[N+](=O)[O-])[C@@]1(Cl)C(Cl)=C(Cl)[C@]2(Cl)C1(Cl)Cl (stereo not given in full) | 15 µM |
